Screening data from PubChem.
Most compounds without a hit are left out; they make up all but 3% or so of the library.
UBC13 polyUb: UBC13 polyubiquitin chain formation inhibitors, primary screen, biochemical, TR-FRET, uHTS. actives 0.47% (n = 330,000). Ubiquitin-conjugating enzyme E2 N (Homo sapiens), P61088. inhibition, % at 20 µM. AID 485273, 2010; in the data active = inhibition above about 45%, passing the limit was not always enough
MIN6 prolif: inducers of MIN6 beta-cell proliferation, primary screen, ATP luminescence, uHTS. MIN6 cells proliferation, ATPlite luminescence, 48 h; cells starved in 0.2% serum; 100% = growth in 10% serum. proliferation, % at 10 µM. actives 0.29% (n = 330,000). AID 2380, 2010;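 active = compounds whose signal lies at least 3.5 SD above the mean of all wells on their plate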
MPTP inh: mitochondrial permeability transition pore inhibitors, primary screen, biochemical, isolated mouse mitochondria, absorbance | AID 602449, 2012 | inhibition, % at 10 µM | actives 1.4% (n = 360,000) | Ca2+ swelling absorbance, 30 min;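 active = inhibition of 50% or more, scaled per plate between neutral and stimulator controls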
Apaf-1 inh: inhibitors of human Apaf-1 apoptosome, primary screen, biochemical, DEVD-Rh110 fluorescence, uHTS; reconstituted apoptosome caspase-3 activity; actives 0.71% (n = 330,000); inhibition, % at 20 µM; Apoptotic protease-activating factor 1 (Homo sapiens), O14727; active = inhibition of at least 40% at 20 µM
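System: reconstituted apoptosome with Apaf-1, cytochrome c, caspase-9, procaspase-3, dATP; Signal: Rh110 fluorescence intensity; Schedule: 30 min compound preincubation, 50 min activation, room temperature; Reagent: cytochrome c trigger plus (Z-DEVD)2-Rh110 caspase-3 substrate.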
iPSC survival up: enhancers of single-cell hiPSC survival, primary screen, ATPlite luminescence; 100% = ROCK inhibitor wells, 0% = DMSO; survival enhancement, % at 20 µM; AID 602274, 2012; actives 0.044% (n = 360,000); in the data active = survival enhancement above about 18%;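 also: cells exposed to compounds for 16 hours before the ATP read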
Exocytosis inh: LAMP-1 surface exposure blockers, TALL-104 cells – cell-based, flow cytometry, MLPCN library, primary screen; inhibition, % at 10 µM; AID 651702, 2012; actives 0.66% (n = 360,000); TALL-104 LAMP-1 surface exposure; cells stimulated with thapsigargin and PMA;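 active = inhibition above about 55%, limit read from the data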
Granule exo CP1: inhibitors of lytic granule exocytosis, confirmation, TALL-104 cells, flow cytometry, Cherry Pick01. shares compounds with Exocytosis inh. LAMP-1 externalization; stimulated with PMA plus thapsigargin. inhibition, % at 10 µM. actives 11% (n = 1,500). AID 651954, 2012; in the data active = inhibition above about 60%
Large screens that a line does not name were inactive (follow-up assays come after a bar, where shown).

CCCS(=O)(=O)NC(=O)C1(C)CCN(C(=O)c2ccc3ccccc3c2)C1 (stereo not drawn)	none (no result: UBC13 polyUb, MIN6 prolif, Apaf-1 inh)
CCCCNC(=O)c1cc2c(=O)n(CC)c3ccccc3c2s1	Exocytosis inh 60 | Granule exo CP1 inactive
CCNC(=O)C1(C)CCN(C(=O)c2cccc(OC(C)=O)c2C)C1 (stereo not drawn)	none (no result: UBC13 polyUb, MIN6 prolif, Apaf-1 inh)
COc1cc(C(CCN2CCOCC2)c2c(OC)cc(OC)c3c(C)cc(=O)oc23)cc(OC)c1OC (stereo not drawn)	none
CCc1ccc(NC(=O)CSc2nc3ccccc3c(=O)n2CCCC(=O)NCCCN2CCOCC2)cc1	Exocytosis inh 63 | Granule exo CP1 inactive
CC(C)Oc1ccc(S(=O)(=O)N2CCOCC2)cc1NC(=O)c1cccc(S(=O)(=O)N2CCCC2)c1	none (no result: UBC13 polyUb, MIN6 prolif, Apaf-1 inh)
Cc1cc2nc(/C=C/c3cccnc3)[nH]c2cc1C	Exocytosis inh 58 | Granule exo CP1 inactive
Cc1noc(C)c1S(=O)(=O)N(CC(=O)NC(C)c1ccccc1)c1ccc(C(C)C)cc1 (stereo not drawn)	Exocytosis inh 70 | Granule exo CP1 inactive
CCC1Sc2ccc(S(=O)(=O)N3CCN(c4ccccc4)CC3)cc2NC1=O (stereo not drawn)	Exocytosis inh 71 | Granule exo CP1 inactive
CCCOc1ccccc1NC(=O)/C=C/C(N)=O	Exocytosis inh 66 | Granule exo CP1 inactive
C=CCOc1ccccc1CN1CCC(CO)(CCOc2ccccc2)CC1	Exocytosis inh 69 | Granule exo CP1 inactive
CCCCn1c(NC(=O)c2ccco2)c(S(=O)(=O)c2ccc(C)cc2)c2nc3ccccc3nc21	none (no result: UBC13 polyUb, MIN6 prolif, Apaf-1 inh)
CS(=O)(=O)c1nc(-c2ccc(F)cc2)cc(C(F)(F)F)n1	Exocytosis inh 86 (no result: UBC13 polyUb, MIN6 prolif, Apaf-1 inh) | Granule exo CP1 inactive
CC1(C)CC(=O)C(C=Nc2ccc3c(c2)OCO3)=C(O)C1	none
C[C@H](CO)N1C[C@H](C)[C@@H](CN(C)S(=O)(=O)c2ccccc2)Oc2c(NC(=O)c3ccncc3)cccc2C1=O	none
CCOC(=O)C1(Cc2ccccc2)CCCN(C2CCCC2)C1 (stereo not drawn)	Exocytosis inh 59 | Granule exo CP1 inactive
Cc1noc(C)c1S(=O)(=O)N(CC(=O)NCCc1ccccc1)c1ccc(C(C)C)cc1	Exocytosis inh 56 | Granule exo CP1 inactive
COC(=O)CC1(C(=O)OC)Nc2cc(Cl)c(Cl)cc2S(=O)(=O)N1O (stereo not drawn)	none (no result: UBC13 polyUb, MIN6 prolif, Apaf-1 inh)
COc1ccccc1[C@@H]1C(c2ccccc2)=NN(c2ccccc2)[C@H]1C(=O)N1CCOC1=O	none (no result: UBC13 polyUb, MIN6 prolif)
Fc1ccccc1CNc1nc(-c2cccnc2)nc2ccccc12	Exocytosis inh 81 | Granule exo CP1 inactive
CN(CC1CCN(CCc2cccc(C(F)(F)F)c2)CC1)C(=O)c1ccccc1	Exocytosis inh 56 | Granule exo CP1 inactive
N#Cc1nc(COc2ccccc2Cl)oc1NCc1ccc(F)cc1	Exocytosis inh 59 | Granule exo CP1 inactive
Cn1nc(CC(=O)NC2CCCCCCCCCCC2)c2ccccc2c1=O	none
Cc1nn(-c2ccccc2)c(C)c1C(=O)OCC(=O)N(C)c1c(N)n(Cc2ccccc2)c(=O)[nH]c1=O	none
O=C1/C(=C\c2cccc([N+](=O)[O-])c2O)SC(=S)N1Cc1ccccc1	none (no result: UBC13 polyUb, MIN6 prolif, Apaf-1 inh)
CCN(CC)CCC(=O)N1C/C(=C/c2ccccc2)C(=O)/C(=C\c2ccccc2)C1	Exocytosis inh 79 (no result: UBC13 polyUb, MIN6 prolif, Apaf-1 inh) | Granule exo CP1 inactive
COCCNC(=S)N(CCc1c(C)[nH]c2ccc(F)cc12)Cc1ccco1	Exocytosis inh 63 | Granule exo CP1 inactive
C[C@@H](C(=O)Nc1ccc(SC(F)F)cc1)N1C(=O)C2CCCCC2C1=O (stereo partly drawn)	none
O=C(CCCc1ccccc1)Nc1cccc([N+](=O)[O-])c1	Exocytosis inh 57 | Granule exo CP1 inactive
COc1ccc2nc(C)cc(Nc3ccc(C)cc3)c2c1	none
CC1CCCN(C(=O)COC(=O)Cn2cnc3ccccc32)C1 (stereo not drawn)	none
CCCCCCNC(=O)c1cccc(-c2ccc(C)c3ccccc23)n1	Exocytosis inh 58 | Granule exo CP1 inactive
CCN1C(c2ccccc2)C(C)C(=O)C(C)C1c1ccccc1 (stereo not drawn)	Exocytosis inh 58 | Granule exo CP1 inactive
CC1CCCC(C)N1C(=O)CN1C(=O)NC2(CCOc3ccccc32)C1=O (stereo not drawn)	none
CCOC(=O)c1sc(NC(=O)CSc2nc(C)cc(-c3ccccc3)n2)c(C#N)c1C	none
O=C(CCN1CCOCC1)c1ccc2c(c1)OCCO2	Exocytosis inh 85 | Granule exo CP1 inactive
Cc1cc(C)cc(NC(=S)Nc2cccc3ccccc23)c1	none
COc1ccc(NS(=O)(=O)c2cc(NC(=O)c3ccc(=O)[nH]n3)ccc2C)cc1	none
Cc1cc(Br)cc(Cl)c1OCC(=O)N1CCN(C(=O)c2ccco2)CC1	Exocytosis inh 89 | Granule exo CP1 inactive
CC(Sc1nc2cc([N+](=O)[O-])ccc2n1-c1ccc(F)cc1)C(=O)NCc1ccc2c(c1)OCO2 (stereo not drawn)	Exocytosis inh 88 | Granule exo CP1 inactive
COc1cc2c(cc1OC)C(C)N(CCN1C(=O)c3ccccc3C1=O)CC2 (stereo not drawn)	none
Cc1cnc(C(=O)OCC(=O)NCCc2ccccc2)cn1	Exocytosis inh 110 | Granule exo CP1 inactive
Cc1cccc(C)c1NC(=O)C(c1ccc(C(F)(F)F)cc1)n1c(=O)c(-c2ccccc2)nc2ccccc21 (stereo not drawn)	none (no result: UBC13 polyUb, MIN6 prolif, Apaf-1 inh, iPSC survival up)
C=CC[C@@H](Cc1ccc(F)cc1)C(=O)OC[C@H]1CCCN1C(=O)[C@@H](CC=C)CC(=O)N[C@@H](CO)Cc1ccccc1	none
CC1(C(=O)NS(=O)(=O)c2ccccc2OC(F)(F)F)CCN1C(=O)c1ccccc1 (stereo not drawn)	none (no result: UBC13 polyUb, MIN6 prolif, Apaf-1 inh)
Cc1c(C(=O)N(Cc2ccc(Cl)cc2)C2CCS(=O)(=O)C2)oc2ccccc12 (stereo not drawn)	Exocytosis inh 74 | Granule exo CP1 inactive
Cc1cc(C)n(CCc2nc(-c3ccc(C)o3)cs2)n1	Exocytosis inh 68 | Granule exo CP1 inactive
CCOc1ccc(NC(=O)C2C(c3ccccc3)C2(Cl)Cl)cc1 (stereo not drawn)	Exocytosis inh 81 | Granule exo CP1 inactive
Cc1ccc2oc(C(=O)N(C)Cc3ccc(C)o3)c(C)c2c1	Exocytosis inh 81 | Granule exo CP1 inactive
Cc1c(CN2CCC(CO)(CCOc3ccccc3)CC2)[nH]c2c(Cl)cccc12	Exocytosis inh 92 | Granule exo CP1 inactive
C=CCc1ccc(OCC(O)CN2CCC(Cc3ccccc3)CC2)c(OC)c1 (stereo not drawn)	Exocytosis inh 56 | Granule exo CP1 inactive
CCOc1ccc(NC(=O)CC2Nc3ccccc3NC2=O)cc1 (stereo not drawn)	none
Cc1n[nH]c(C)c1S(=O)(=O)N1CCN(S(=O)(=O)c2cccc(F)c2)CC1	none
CC(C)N1CC(C(=O)Nc2ccc(Cl)cc2Cl)CC1=O (stereo not drawn)	none (no result: UBC13 polyUb, MIN6 prolif, Apaf-1 inh)
Cc1cccc(CN2CCC(C(=O)Nc3cccc(-c4cccc(F)c4)c3)CC2)n1	Exocytosis inh 62 | Granule exo CP1 inactive
CSc1scc2c1-c1nc(SCC(=O)C(C)(C)C)ncc1CC2	Exocytosis inh 74 | Granule exo CP1 inactive
